Results reported in ChEMBL document CHEMBL3124841, “Discovery of vinyl sulfones as a novel class of neuroprotective agents toward Parkinson's disease therapy” (J Med Chem, 2014).
Activity calls are given as the source filed them. The rule behind the calls is not given here.

Experiments:
[1] = target: T1, Nuclear factor erythroid 2-related factor 2 (Mus musculus) (UniProt Q60795); assay: Induction of Nrf2-dependent HO1 gene expression in mouse CATH.a cells at 0.1 uM after 6 hrs by RT-PCR analysis; assay type: cell-based
T1 sequence (whole entry): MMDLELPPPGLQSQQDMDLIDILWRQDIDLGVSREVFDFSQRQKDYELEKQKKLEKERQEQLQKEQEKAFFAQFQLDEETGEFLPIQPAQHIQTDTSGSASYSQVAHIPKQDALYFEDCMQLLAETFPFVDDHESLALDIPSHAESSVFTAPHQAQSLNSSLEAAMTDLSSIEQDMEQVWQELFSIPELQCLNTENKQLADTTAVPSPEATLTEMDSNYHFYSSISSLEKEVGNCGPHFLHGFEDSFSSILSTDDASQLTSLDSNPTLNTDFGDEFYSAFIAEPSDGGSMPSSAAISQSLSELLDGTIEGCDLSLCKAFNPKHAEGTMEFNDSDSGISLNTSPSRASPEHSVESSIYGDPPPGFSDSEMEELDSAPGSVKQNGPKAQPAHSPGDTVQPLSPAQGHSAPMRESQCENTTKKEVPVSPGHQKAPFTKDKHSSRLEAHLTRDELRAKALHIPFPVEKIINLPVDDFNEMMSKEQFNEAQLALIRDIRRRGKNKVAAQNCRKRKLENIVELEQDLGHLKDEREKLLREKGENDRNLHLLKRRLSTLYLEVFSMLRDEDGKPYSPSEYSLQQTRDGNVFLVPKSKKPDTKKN
Procedure, shortened: (§1)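 CATH.a cells grown in RPMI 1640 with 8% horse serum and 4% FBS, exposed to graded concentrations for 6 h. mRNA analysed by RT-PCR with gene-specific primers, products run on 1% agarose gel, band densitometry normalized to GAPDH. At least duplicate cultures; fold induction versus untreated control ± SEM.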

[2] = target: T1, Nuclear factor erythroid 2-related factor 2 (Mus musculus); assay: Induction of Nrf2-dependent GCLC protein expression in mouse CATH.a cells at 0.1 uM after 24 hrs by western blot analysis; assay type: cell-based
Procedure, shortened: (§2)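 Cells (CATH.a) exposed to graded concentrations for 24 h, lysed in RIPA buffer with protease inhibitors. Equal protein separated on 10% SDS gel, blotted; primary antibodies overnight at 4 °C, HRP secondary, chemiluminescence. Densitometry normalized to β-actin. At least duplicate cultures, fold of untreated control ± SEM.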

Mus musculus [3] = assay: (§3) Inhibition of motor deficits in MPTP-induced C57Bl/6 mouse parkinson's disease model assessed as number of successful steps taken on the apparatus at 10 mg/kg/day, po for 3 days administered first dose at 24 hrs prior to first injection of 4X 20 mg/kg, ip MPTP challenge by vertical grid test (reference value: 75.4 +/-6.2%); assay type: functional; parameters: scale not given: the % may be the effect or the level left
Mus musculus [4] = assay: as §3, with “total time” for “number of successful steps”, “grid” for “the”, “34.8 +/-5.4s)” for “75.4 +/-6.2%)”; assay type: functional
Mus musculus [5] = assay: Inhibition of motor deficits in MPTP-induced C57Bl/6 mouse parkinson's disease model assessed as improvement in postural balance at 10 mg/kg/day, po for 3 days administered first dose at 24 hrs prior to first injection of 4X 20 mg/kg, ip MPTP challenge measured 6 days after last MPTP injection by hind-limb test; assay type: functional, organism-based
Procedure, shortened: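 C57Bl/6 males (n = 10/group), 10 mg/kg/day po for 3 days in N-methyl-2-pyrrolidone/20% Tween 80 saline. MPTP 4 × 20 mg/kg ip at 2 h intervals, begun 24 h after first dose. Six days after last MPTP injection, mice suspended by tail and hindlimb position scored 0−4. Mean ± SEM.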

Mus musculus [6] = assay: (§4) Neuroprotective activity against MPTP-induced neurodegeneration in C57Bl/6 mouse parkinson's disease model assessed as increase in DAergic neurons in SN at 10 mg/kg/day, po for 3 days administered first dose at 24 hrs prior to first injection of 4X 20 mg/kg, ip MPTP challenge measured 7 days after first MPTP injection by immunohistochemistry; assay type: functional, organism-based
Procedure, shortened: (§5)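 Male C57Bl/6 mice (23−25 g, n = 10/group) dosed orally at 10 mg/kg/day for 3 days, vehicle N-methyl-2-pyrrolidone and 20% Tween 80 in saline. MPTP 4 × 20 mg/kg ip 2 h apart, starting 24 h after first oral dose. Perfusion-fixed 7 days after first MPTP; TH immunostaining, nigral cells counted and striatal fibers densitometered on five sections each, 80 μm apart. Expressed as % vehicle control ± SEM.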

[7] = target: T1, Nuclear factor erythroid 2-related factor 2 (Mus musculus); assay: Induction of Nrf2-dependent NQO1 gene expression in mouse CATH.a cells at 10 uM after 6 hrs by RT-PCR analysis relative to control; assay type: cell-based; procedure, shortened: as §1
Mus musculus [8] = assay: Effect on DAergic neurons in C57Bl/6 mouse SN at 10 mg/kg/day, po for 3 days by immunohistochemistry; assay type: ADME, organism-based; parameters: route oral; details: in vivo, 72 h; procedure, shortened: as §5
[9] = target: T1, Nuclear factor erythroid 2-related factor 2 (Mus musculus); assay: Induction of Nrf2-dependent GCLC gene expression in mouse CATH.a cells at 0.1 uM after 6 hrs by RT-PCR analysis; assay type: cell-based; procedure, shortened: as §1
[10] = target: T1, Nuclear factor erythroid 2-related factor 2 (Mus musculus); assay: Induction of Nrf2-dependent GCLM protein expression in mouse CATH.a cells after 24 hrs by western blot analysis; assay type: cell-based; procedure, shortened: as §2
[11] = target: T1, Nuclear factor erythroid 2-related factor 2 (Mus musculus); assay: Induction of Nrf2-dependent HO1 protein expression in mouse CATH.a cells at 1 to 10 uM after 24 hrs by western blot analysis relative to control; assay type: cell-based; procedure, shortened: as §2
[12] = target: T1, Nuclear factor erythroid 2-related factor 2 (Mus musculus); assay: Induction of Nrf2-dependent GCLM gene expression in mouse CATH.a cells at 2 uM after 6 hrs by RT-PCR analysis relative to control; assay type: cell-based; procedure, shortened: as §1
[13] = target: T1, Nuclear factor erythroid 2-related factor 2 (Mus musculus); assay: Activation of Nrf2 in mouse CATH.a cells assessed as increase in total Nrf2 protein level after 24 hrs by western blot analysis; assay type: cell-based
Procedure, shortened: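 CATH.a cells (RPMI 1640, 8% horse serum, 4% FBS, 37 °C, 5% CO2) exposed to various concentrations for 24 h. Whole-cell lysate in RIPA buffer with protease inhibitors, 10% SDS-PAGE, Nrf2 immunoblot, chemiluminescence, densitometry normalized to β-actin. At least duplicate cultures, averaged, fold of untreated control ± SEM.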

[14] = target: T1, Nuclear factor erythroid 2-related factor 2 (Mus musculus); assay: Induction of Nrf2-dependent NQO1 protein expression in mouse CATH.a cells at 10 uM after 24 hrs by western blot analysis relative to control; assay type: cell-based; procedure, shortened: as §2
[15] = target: T1, Nuclear factor erythroid 2-related factor 2 (Mus musculus); assay: Induction of Nrf2-dependent HO1 gene expression in mouse CATH.a cells at 1 to 10 uM after 6 hrs by RT-PCR analysis relative to control; assay type: cell-based; procedure, shortened: as §1
[16] = target: T1, Nuclear factor erythroid 2-related factor 2 (Mus musculus); assay: Induction of Nrf2-dependent NQO1 protein expression in mouse CATH.a cells at 0.1 uM after 24 hrs by western blot analysis; assay type: cell-based; procedure, shortened: as §2
Mus musculus [17] = assay: as §3, with “time” for “number of successful steps”, “to turn around” for “on the apparatus”, “12.4 +/-1.8 s)” for “75.4 +/-6.2%)”; assay type: functional
[18] = target: T1, Nuclear factor erythroid 2-related factor 2 (Mus musculus); assay: Induction of Nrf2-dependent HO1 protein expression in mouse CATH.a cells at 0.1 uM after 24 hrs by western blot analysis; assay type: cell-based; procedure, shortened: as §2
[19] = target: T1, Nuclear factor erythroid 2-related factor 2 (Mus musculus); assay: Induction of Nrf2-dependent GCLC gene expression in mouse CATH.a cells at 10 uM after 6 hrs by RT-PCR analysis relative to control; assay type: cell-based; procedure, shortened: as §1
Mus musculus [20] = assay: as §4, with “fibers” for “neurons”, “striatum” for “SN”; assay type: functional, organism-based; procedure, shortened: as §5
[21] = target: T1, Nuclear factor erythroid 2-related factor 2 (Mus musculus); assay: Induction of Nrf2-dependent NQO1 gene expression in mouse CATH.a cells at 1 uM after 6 hrs by RT-PCR analysis relative to control; assay type: cell-based; procedure, shortened: as §1

In the case of `COc1ccccc1S(=O)(=O)/C=C/c1ccccc1Cl`, the Activity [1] was “inactive”, the Activity [2] was “inactive” and the Activity (Mus musculus [3]) was 96.9%. The Time (Mus musculus [4]) was 10.3 s, the inhibition (Mus musculus [5]) was “Active” and the Activity (Mus musculus [6]) was “Active”. For the same molecule, the fold change (FC) [7] was 5.67, the Activity (Mus musculus [8]) was “Non-toxic” and the Activity [9] was “inactive”. The Activity [10] was “Dose-dependent effect”, the fold change (FC) [11] was 3 and the fold change (FC) [12] was 1.43. For the same molecule, the Activity [13] was “Dose-dependent effect”, the fold change (FC) [14] was 4.43 and the fold change (FC) [15] was 3. The Activity [16] was “inactive”, the Time (Mus musculus [17]) was 4 s and the Activity [18] was “inactive”. The fold change (FC) [19] was 2.64, the Activity (Mus musculus [20]) was “Active” and the fold change (FC) [21] was 1.95.
